# From the RNAGym collection of RNA variant scans (doi:10.1126/science.aae0568)
# This sample holds only a part of the variants without activity.
# B1: tRNA (parent)
# chain: GUUCCGUUGGCGUAAUGGUAACGCGUCUCCCUCCUAAGGAGAAGACUGCGGGUUCGAGUCCCGUACGGAACG
# Variants of: B1
# Experiment: yeast fitness relative to wild type (ratio to wild type); higher = fitter; tRNA-Arg(CCU), competitive growth, 37 C, YPD
# Outline: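 Gene amplicons from the start population and from each of six end populations were read by 100-nucleotide paired-end sequencing. Those end populations came from pooled Saccharomyces cerevisiae strains carrying tRNA-Arg(CCU) gene variants at the native locus, competed in YPD at 37°C for 24 hours. Fitness relative to wild type was worked out from changes in genotype frequencies. Genotypes needed ≥ 100 starting reads, and estimates < 0.5 were set to 0.5.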
row,Variant,yeast fitness
1,GUUGCGUUGGCGUGAUGGUAACGCGUCUCCCUCCUAAGGAGAAGACUGCGGAUUCGAGUCCCGUACGGAACG [C4G A14G G52A],≤ 0.5
2,GUUACGUUGGCGUAAUGGUAACGCGUCCCCCUCCUAAGGAGAAGACCGCGGGUUCGAGUCCCGUACGGAACG [C4A U28C U47C],≤ 0.5
3,GUUGCGUUGGCGUCAUGGUAACGCGUCUCCCUCCUAAGGAGAAGACUGUGGGUUCGAGUCCCGUACGGAACG [C4G A14C C49U],≤ 0.5
4,GUUGCGUUGGCGUCAUGGUAACGCCUCUCCCUCCUAAGGAGAAGUCUGCGGGUUCGUGUCCCGUACGGAACG [C4G A14C G25C A45U A57U],0.55
5,GUUGCGUUGGCGUUAUGGUACCGCGUCUCCCUCCUAAGGAGAAGACUGCGGGUUCGAGUCCCGUACGGAACG [C4G A14U A21C],0.764
6,GUUACGUUGGCGUAAUGGUAACGCGUCUCCCCCCUAAGGAGAAGACUGCGGGUUCGAGUCCCGUACGGAACG [C4A U32C],0.912
7,GUUACGUUGGCGUAAUGGUAACGCGUCGCCCUCCUAAGGAGAAGACUAGUGGUUCGAGUCCCGUACGGAACG [C4A U28G G48A C49G G50U],≤ 0.5
8,GUUACGUUGGCGUAAUGGUAACGCGUCUCCCUCCUAAGGAGAAGACUGCGGGUCCGAGUCGCGUACGGAACG [C4A U54C C61G],≤ 0.5
9,GUUACGUUGGCGUAAUGGUAACGCGUCGCCUUCCUAAGGCGAAGACUGCGGGUUCGGGUCCCGUACGGAACG [C4A U28G C31U A40C A57G],≤ 0.5
10,GUUACGUUGGCGUAAUGGUAACGCGUCUCCCUCCUAAGGAGAAGACUGCGGGAUCGAGUCCCGUACGGAACG [C4A U53A],0.769
11,GUUGCGUUGGCGUCAUGGUAACGCGUCUCCCUCCUAAGGAGAAGACUGCGCGUUCGAGUCCCGUACGGAACG [C4G A14C G51C],≤ 0.5
12,GUUACGUUGGCGUAAUGGUAACGCGUCUCCCCCCUAAGGAGAAGACUCCGGGUUUGAGUCCCGUACGGAACG [C4A U32C G48C C55U],≤ 0.5
13,GUUACGUUGGCGUAAUGGUAACGCGUCUCCCUCCUAAGGAGAAGACUGCGGGUGCGAGUCCCGUUCGGAACG [C4A U54G A65U],≤ 0.5
14,GUUGCGUUGGCGUGAUGGUAACGCGUCUCCCUCCUAAAGAGAAGACUGCGGGUUCCAGUCCCGUACGGAGCG [C4G A14G G38A G56C A70G],≤ 0.5
15,GUUGCGUUGGCGUGAUGGUAACGCGUCUCCCUCCUAUAGAGAAGACUGCGGGUUCGAGUCCCGUACGGAACG [C4G A14G A37U G38A],≤ 0.5
16,GUUGCGUUGGCGUUAUGGUAACGUGUCUCCCUCCUAAGGAGAAGACUGGGGGUUCGAGUCCCGUACGGAACG [C4G A14U C24U C49G],≤ 0.5
17,GUUGCGUUGGCGUCAUGGUGACGCGUCUCCCUCCUAAGGAGAAGACUGCGGGUUCGAGUCCCGUACGGAACG [C4G A14C A20G],0.619
18,GUUACGUUGGCGUAAUGGUAACGCGUCUCCCUCCAAAGGAGAAGACCGUGGGUUCGAGUCCAGUACGGGACG [C4A U35A U47C C49U C62A A69G],≤ 0.5
19,GUUACGUUGGCGUAAUGGUAACGCGUCUCCCUCCUAAGGAGAAGACAGCGGGUUCGAGUCCCGUACGGAGCG [C4A U47A A70G],0.536

row,Variant,yeast fitness
1,GUUACGUUGGCGUAAUGGUAACGCGUCUCCCCCCUAAGGUGAAGACUGGGGGUUCGAGUCCCGUACGCAACG [C4A U32C A40U C49G G68C],≤ 0.5
2,GUUGCGUUGGCGUCAUGGUAACGCCUCUCCCUCCUAAGGAGAAGUCAGCGGGUUCGUGUCCCGUACGGAACG [C4G A14C G25C A45U U47A A57U],≤ 0.5
3,GUUGCGUUGGCGUCAUGGUAACGCCUCUCCCUCCUAAGGAGAAGUCUGCGGGUUCGAGUCCCGUACGGAACG [C4G A14C G25C A45U],≤ 0.5
4,GUUACGUUGGCGUAAUGGUAACGCGUCUCCCCCCUAAGGUGAAGACUGCGGGUUCGAGUCCCGUACGGUACG [C4A U32C A40U A69U],≤ 0.5
5,GUUACGUUGGCGUAAUGGUAACGCGUCUCCCUCCGAAGGAGAAGACUGCGGGUUCGAGUCCCGUACGGAACG [C4A U35G],0.564
6,GUUACGUUGGCGUAAUGGUAACGCGUCUCCCCCCUAAGGAGCAGACUGCGGGUUCGAGUCCCGUACGGAACG [C4A U32C A42C],0.578
7,GUUGCGUUGGCGUCAUGGUAACGUGUCUCCCUCCUAAGGAGAAGACUGUGGGUUCGAGUCCCGUACGGAACG [C4G A14C C24U C49U],≤ 0.5
8,GUUACGUUGGCGUAAUGGUAACGCGUCUCCCUCCUAAGGAGAAGACUGCGGGCUCGAGUCCCGUACCGAACG [C4A U53C G67C],0.537
9,GUUACGUUGGCGUAAUGGUAACGCGUCUCCCACCUAAGGAGAAGACUGCGGGUUCGGGUCCCGUUCGGAACG [C4A U32A A57G A65U],≤ 0.5
10,GUUACGUUGGCGUAAUGGUAACGCGUCUCCCUCCUAAGGAGAAGACUGCGGGUUCGAGUCCCGCACGCAACG [C4A U64C G68C],0.971
11,GUUGCGUUGGCGUUAUGGUAACGUGUCUCCCUCCUAAGGAGAAGACUGGGGGUUCGAGUCCCAUACGGAACG [C4G A14U C24U C49G G63A],≤ 0.5
12,GUUACGUUGGCGUAAUGGUAACGCGUCUCCCUCCUAAGGAGAAGACUGCGGGUGCGAGUCCCGUACGGAACG [C4A U54G],0.612
13,GUUGCGUUGGCGUCAUGGUAACGGGUCUCCCUCCUAAGGAGAAGACUGCGGGCUCGAGUCCGGUACGGAACG [C4G A14C C24G U53C C62G],≤ 0.5
14,GUUGCGUUGGCGUGAUGGUAACGGGUCUCCCUCCUAAGGAGAAGACUGCGGGUUCGAGUCCCGUACGGAACG [C4G A14G C24G],≤ 0.5
15,GUUACGUUGGCGUAAUGGUAACGCGUCUCCCACCUAACGAGAAGACAGCGGGUUCGAGUCCCGUACGGAACG [C4A U32A G38C U47A],≤ 0.5
16,GUUACGUUGGCGUAAUGGUAACGCGUCUCCCUCCCAAGGAGAAGACUGCGGGUUCGUGUCCCGUACGGAACG [C4A U35C A57U],≤ 0.5
17,GUUGCGUUGGCGUCAUGGUAACGCGUCUCCCUCCUAAGGAGAAGACUCCGGGUUCGAGUCCCGUACGGAACG [C4G A14C G48C],0.579
18,GUUACGUUGGCGUAAUGGUAACGCGUCUCCCCCCUAAGGAGAAGACUGCGGGUUCGAGGCCCGUACGGAACG [C4A U32C U59G],≤ 0.5
19,GUUACGUUGGCGUAAUGGUAACGCGUCUCCCUCCAAUGGAGAAGACUGCGGGUUCGAGUCCCGUACUGAACG [C4A U35A A37U G67U],≤ 0.5
